From ChEMBL document CHEMBL3808340, “Development of Novel 1,2,3,4-Tetrahydroquinoline Scaffolds as Potent NF-κB Inhibitors and Cytotoxic Agents” (ACS Med Chem Lett, 2016) come the findings set out here.

SMILES strings stand for the structures.

A short description of assay [1]: Cytotoxicity against human HCT15 cells after 72 hrs by sulforhodamine B assay. It is filed as functional. As to conditions: HCT-15, 72 h. The method in brief:
(§1)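 Sulforhodamine B staining following the NCI (USA) protocol was used to estimate cell number indirectly in six human cancer lines. GI50 is the concentration giving a 50% decrease in net cell growth, reported as the mean of three experiments.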
On the technique in general: Sulforhodamine B stains cellular protein and so reports cell mass.

For assay [2], the system named is MDA-MB-231. Description: Cytotoxicity against human MDA-MB-231 cells after 72 hrs by sulforhodamine B assay. Type of assay: functional. As to conditions: MDA-MB-231, 72 h. In a few lines: as §1
Assay [3] is described as follows: Cytotoxicity against human PC3 cells after 72 hrs by sulforhodamine B assay. It is filed as functional. To be noted: PC-3, 72 h. The method in brief: as §1
Assay [4] relates to NCI-H23. The assay is described as follows: Cytotoxicity against human NCI-H23 cells after 72 hrs by sulforhodamine B assay. To be noted: NCI-H23, 72 h. Type of assay: functional. In a few lines: as §1
Assay [5] in a line: Cytotoxicity against human NUGC3 cells after 72 hrs by sulforhodamine B assay. It is filed as functional. As to conditions: NUGC-3, 72 h. In a few lines:
as §1

Assay [6] has as its system ACHN. The assay is described as follows: Cytotoxicity against human ACHN cells after 72 hrs by sulforhodamine B assay. It is filed as functional. The method in brief:
as §1

Assay [7] relates to RAW264.7. Description: Inhibition of LPS-induced NFkappaB (unknown origin) transcriptional activity expressed in mouse RAW264.7 cells at 100 uM incubated for 16 hrs by SEAP based reporter gene assay relative to control. It is filed as cell-based. (A reporter such as luciferase makes a cellular process visible.)
Assay [8] can be described thus: Inhibition of LPS-induced NFkappaB (unknown origin) transcriptional activity expressed in mouse RAW264.7 cells incubated for 16 hrs by SEAP based reporter gene assay. It is filed as cell-based. As to conditions: RAW264.7, 16 h.

One may read the GI50 as the concentration at which growth is held to half of that of the control. Read a low GI50 as greater sensitivity of the cells. Turning to `COc1cccc2c1C(=O)c1c(O)c3c(c(O)c1C2=O)C[C@@](O)(C(=O)CO)C[C@@H]3O[C@H]1C[C@H](N)[C@H](O)[C@H](C)O1` [DOXORUBICIN], the GI50 was found to be 0.0854 µM in assay [1]; 0.112 µM in assay [2]; 0.0923 µM in assay [3]; 0.0726 µM in assay [4]; 0.125 µM in assay [5]; 0.0995 µM in assay [6].
For orientation: inhibition means the relative decrease from the control value, in per cent. A word on the IC50: it is the midpoint of a concentration-inhibition curve. The low end stands for inhibition by little substance, the high end for a need for much substance. As to `CC(=O)N1c2ccccc2CCC1C(=O)Nc1cc(C(F)(F)F)cc(C(F)(F)F)c1` (stereo not drawn), the GI50 in assay [1], in assay [2], in assay [3], in assay [4], in assay [5] and in assay [6] was > 70 µM in each case. In assay [7], the inhibition worked out at 85%. This compound yielded an IC50 in assay [8] of 23 µM.
In assay [4], `O=C(Nc1ccccc1)c1ccc2ccccc2n1` displayed a GI50 of 108 µM.
Same read-out and setting: in the case of `COc1ccc(NC(=O)c2ccc3ccccc3n2)cc1` it was 7.65 µM.
Take `CCC(=O)N1c2ccccc2CCC1C(=O)Nc1ccccc1C(F)(F)F` (stereo not drawn): the concentration for 50% growth inhibition (GI50) in assay [1], in assay [2], in assay [3], in assay [4], in assay [5] and in assay [6] was > 80 µM in each case. This compound gave an inhibition in assay [7] of 43%.
Regarding `CC(=O)N1c2ccccc2CCC1C(=O)Nc1ccccc1C(F)(F)F` (stereo not drawn), the concentration for 50% growth inhibition (GI50) in assay [1], in assay [2], in assay [3], in assay [4], in assay [5] and in assay [6] was > 80 µM each time. In assay [7], this compound displayed an inhibition of 32%.
In the case of `S=C(S)N1CCCC1` [PYRROLIDINE DITHIOCARBAMATE], the half-inhibitory concentration (IC50) in assay [8] turned out to be 37.2 µM.
Regarding `CC(=O)N1c2ccccc2CCC1C(=O)Nc1ccccc1O` (stereo not drawn), the GI50 in assay [1] came out at 54.5 µM; in assay [2] it was 89.6 µM; in assay [3], 70.7 µM; in assay [4], 65.7 µM; in assay [5], 49.7 µM; in assay [6], 50.7 µM. This compound had an inhibition in assay [7] of 19%.
On to `O=C(Nc1ccccc1O)c1ccc2ccccc2n1`, for which the 50% growth inhibitory concentration (GI50) in assay [4] was determined as 87.5 µM.
Still for that read-out and setting: then `O=C(Nc1ccc(O)cc1)c1ccc2ccccc2n1`, with 102 µM.
With `O=C(Nc1ccccc1C(F)(F)F)C1CCc2ccccc2N1C(=O)c1ccccc1` (stereo not drawn), the 50% growth inhibitory concentration (GI50) in assay [1] was 6.5 µM; in assay [2], 5.29 µM; in assay [3], 5.56 µM; in assay [4] it was 6.34 µM; in assay [5] it was 8.12 µM; in assay [6] it was 8.09 µM. This compound also yielded an inhibition in assay [7] of 44%.
On to `O=C(Nc1ccc(C(F)(F)F)cc1)c1ccc2ccccc2n1`, for which the concentration for 50% growth inhibition (GI50) in assay [4] is > 90 µM.
Same read-out and setting: then `O=C(Nc1cc(C(F)(F)F)cc(C(F)(F)F)c1)c1ccc2ccccc2n1`, with 1.44 µM.
With `CCC(=O)N1c2ccccc2CCC1C(=O)Nc1ccccc1O` (stereo not drawn), the concentration for 50% growth inhibition (GI50) in assay [1], in assay [2], in assay [3], in assay [4], in assay [5] and in assay [6] was > 90 µM throughout. In assay [7], this compound returned an inhibition of 31%.
As to `CCCC(=O)N1c2ccccc2CCC1C(=O)Nc1ccccc1O` (stereo not drawn), the GI50 in assay [1] amounted to 58.3 µM; in assay [2], 38 µM; in assay [3] it was 72.5 µM; in assay [4] it was 43.1 µM; in assay [5] it was 35.4 µM; in assay [6], 50.6 µM. This compound also displayed an inhibition in assay [7] of 41%.
With `O=C(Nc1ccccc1C(F)(F)F)c1ccc2ccccc2n1`, the GI50 in assay [4] was > 90 µM.
`CCCCCCCCC(=O)N1c2ccccc2CCC1C(=O)Nc1ccccc1O` (stereo not drawn): the GI50 came to 38.4 µM in assay [1]; 54.3 µM in assay [2]; 45.2 µM in assay [3]; 55.8 µM in assay [4]; 31.1 µM in assay [5]; 65 µM in assay [6]. The same compound registered an inhibition in assay [7] of 22%.
As for `COc1cc2c(cc1O)CCC(C(=O)Nc1ccccc1)O2` (stereo not drawn), the inhibition in assay [7] is 72%. This compound also yielded an IC50 in assay [8] of 53 µM.
